Calls of active or inactive are those of the source. No cut-off for these calls is given here.
Key:
Assay type in all cases: functional, cell-based
PC-3M [1] = experiment: Induction of apoptosis in human PC3M cells assessed as accumulation at subG1 phase at 0.5 ug/ml after 24 hrs by flow cytometry
Method in brief: (§1)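 PC-3M cells at about 75% confluency were seeded at 2.5 × 10^5 cells/well and left to reattach overnight at 37 °C in 5% CO2. They were then treated for 24 h in RPMI 1640 with 10% FBS, penicillin 100 IU/mL, streptomycin 50 µg/mL and Glutamax 2 mM. Controls were 0.1% DMSO (negative) and 0.5 µg/mL nocodazole (positive). Floating and adherent cells were pooled, PBS-washed, stained for DNA content with Guava cell cycle reagent, and scored as % sub-G1 by flow cytometry.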

NIH3T3 [2] = experiment: Induction of apoptosis in mouse NIH3T3 cells assessed as accumulation at subG1 phase at 0.5 ug/ml after 24 hrs by flow cytometry
NCI-H460 = experiment: Antiproliferative activity against human NCI-H460 cells by MTT assay
Method in brief: (§2)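 Cells were exposed to serial dilutions of DMSO-dissolved samples for 72 h in RPMI 1640 with 10% fetal bovine serum and glutamax. Viability was read by the tetrazolium (MTT) colorimetric assay as inhibition of proliferation.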

[3] = Antiproliferative activity against human PC3M cells by MTT assay; conditions: PC-3M; method in brief: as §2
MIA PaCa-2 = experiment: Antiproliferative activity against human MIAPaCa2 cells by MTT assay; method in brief: as §2
PC-3M [4] = experiment: Induction of apoptosis in human PC3M cells assessed as accumulation at subG1 phase at 2.5 to 10 uM after 24 hrs by flow cytometry; method in brief: as §1
NIH3T3 [5] = experiment: Induction of apoptosis in mouse NIH3T3 cells assessed as accumulation at subG1 phase at 2.5 to 10 uM after 24 hrs by flow cytometry
MCF7 = experiment: Antiproliferative activity against human MCF7 cells by MTT assay; method in brief: as §2
SF-268 = experiment: Antiproliferative activity against human SF268 cells by MTT assay; method in brief: as §2

Row | SMILES | Activity (PC-3M [1]) | Activity (NIH3T3 [2]) | IC50 (NCI-H460) [µM] | IC50 [3] [µM] | IC50 (MIA PaCa-2) [µM] | Activity (PC-3M [4]) | Activity (NIH3T3 [5]) | IC50 (MCF7) [µM] | IC50 (SF-268) [µM]
1 | COC(=O)Nc1nc2cc(C(=O)c3cccs3)ccc2[nH]1 | Active | Active |  |  |  |  |  |  | 
2 | COc1cccc2c1C(=O)c1c(O)c3c(c(O)c1C2=O)C[C@@](O)(C(=O)CO)C[C@@H]3O[C@H]1C[C@H](N)[C@H](O)[C@H](C)O1 [DOXORUBICIN] |  |  | 0.01 | 1.11 |  |  |  |  | 
3 | C=C1CC[C@H]2C(C)(C)CCC[C@]2(C)[C@H]1CC1=C(O)C(=O)C(CO)=CC1=O [TAURANIN] |  |  | 4.3 | 3.5 | 2.8 | Active | Active | 1.5 | 1.8

Source: ChEMBL document CHEMBL1144804, “Sesquiterpene quinones and related metabolites from Phyllosticta spinarum, a fungal strain endophytic in Platycladus orientalis of the Sonoran Desert” (J Nat Prod, 2008)
